Experiments:
[1] = system: PC‐3 tumor xenografts; test: Scintigraphic imaging of tumor‐bearing mice; format: in vivo, Nude mice (Balb/c); conditions: tumor‐bearing Nude mice
In short: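 PC-3 xenograft-bearing nude mice were pretargeted with the SA:B-MORF:biotinylated BBN analogue mixture (1:1:2) for 7 or 15 h, then given 99mTc-MAG3-cMORF intravenously. Anaesthetised mice, lying horizontally, were imaged on a gamma camera with a low-energy high-resolution collimator. Acquisition used a 20% energy window at 140 keV for 180 s. Tumour region-of-interest uptake was expressed as a percentage.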

[2] = Biodistribution by pretargeting system in Nude mice bearing PC‐3 tumor cells; design: species or system Nude mice (Balb/c); conditions: mouse, in vivo, iv, 50 ul of the mixture

## CSCC[C@H](NC(=O)[C@H](CC(C)C)NC(=O)[C@H](Cc1c[nH]cn1)NC(=O)CNC(=O)[C@@H](NC(=O)[C@H](C)NC(=O)[C@H](Cc1c[nH]c2ccccc12)NC(=O)[C@H](CCC(N)=O)NC(=O)CCOCCOCCOCCOCCOCCOCCOCCOCCOCCOCCOCCOCCNC(=O)CCCC[C@@H]1SC[C@@H]2NC(=O)N[C@@H]21)C(C)C)C(N)=O [B‐PEG‐BBN, Biotin‐dPEG‐Gln‐Trp‐Ala‐Val‐Gly‐His‐Leu‐Met‐NH2]
[1]; 7 h
  ROI (region of interest) in scintigraphic images: 1.47%
[1]; 15 h
  ROI (region of interest) in scintigraphic images: 1.22%
[2]
  tissue to tissue ratio: 2.45

From PMC3059864 (Clinics, 2011)
